Results reported in ChEMBL document CHEMBL3616441, “Discovery of a Selective and CNS Penetrant Negative Allosteric Modulator of Metabotropic Glutamate Receptor Subtype 3 with Antidepressant and Anxiolytic Activity in Rodents” (J Med Chem, 2015).
pEC50, pIC50: −log10 of the molar value. Activity calls are given as the source filed them. The rule behind the calls is not given here.

Assays:
[1] = target: Metabotropic glutamate receptor 5 (Rattus norvegicus) (UniProt P31424); assay: Negative allosteric modulation of rat mGlu5 receptor assessed as calcium mobilization by cell based fluorescence assay; assay type: functional
Metabotropic glutamate receptor 5 (Rattus norvegicus), sequence (P31424 21-1203 limits assumed): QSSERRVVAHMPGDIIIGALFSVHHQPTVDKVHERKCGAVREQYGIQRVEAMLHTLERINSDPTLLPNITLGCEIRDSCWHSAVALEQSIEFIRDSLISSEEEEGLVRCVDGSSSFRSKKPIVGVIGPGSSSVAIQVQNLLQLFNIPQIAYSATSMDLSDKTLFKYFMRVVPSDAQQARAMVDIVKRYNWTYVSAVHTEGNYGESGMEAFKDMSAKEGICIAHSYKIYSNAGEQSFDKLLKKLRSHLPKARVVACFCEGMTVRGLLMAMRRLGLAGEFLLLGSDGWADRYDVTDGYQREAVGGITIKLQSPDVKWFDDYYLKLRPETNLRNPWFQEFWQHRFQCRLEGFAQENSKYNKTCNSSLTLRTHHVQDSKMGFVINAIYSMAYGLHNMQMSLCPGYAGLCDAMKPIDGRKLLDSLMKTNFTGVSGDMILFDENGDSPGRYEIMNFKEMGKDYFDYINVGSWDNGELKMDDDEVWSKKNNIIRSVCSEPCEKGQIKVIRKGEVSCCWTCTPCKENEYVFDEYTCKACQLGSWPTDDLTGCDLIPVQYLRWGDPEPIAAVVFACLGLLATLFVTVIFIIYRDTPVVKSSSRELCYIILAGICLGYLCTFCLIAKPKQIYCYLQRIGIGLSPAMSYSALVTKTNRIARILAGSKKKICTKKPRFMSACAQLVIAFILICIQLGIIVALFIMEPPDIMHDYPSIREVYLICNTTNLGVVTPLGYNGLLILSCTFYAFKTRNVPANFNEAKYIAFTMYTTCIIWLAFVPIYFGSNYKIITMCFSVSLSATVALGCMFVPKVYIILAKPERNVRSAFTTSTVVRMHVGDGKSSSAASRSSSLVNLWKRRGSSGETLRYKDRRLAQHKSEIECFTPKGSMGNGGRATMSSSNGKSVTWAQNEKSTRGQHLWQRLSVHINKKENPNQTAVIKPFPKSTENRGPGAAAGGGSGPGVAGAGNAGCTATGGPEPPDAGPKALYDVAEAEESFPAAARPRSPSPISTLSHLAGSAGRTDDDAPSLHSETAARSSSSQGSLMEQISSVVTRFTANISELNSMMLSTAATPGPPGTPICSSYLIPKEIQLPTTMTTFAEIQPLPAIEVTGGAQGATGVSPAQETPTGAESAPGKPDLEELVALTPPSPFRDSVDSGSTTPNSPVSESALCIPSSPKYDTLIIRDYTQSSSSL

[2] = target: Metabotropic glutamate receptor 3 (Rattus norvegicus, UniProt P31422); assay: Negative allosteric modulation of rat mGlu3 receptor assessed as calcium mobilization by cell based fluorescence assay; assay type: functional
Metabotropic glutamate receptor 3, sequence (P31422 whole entry): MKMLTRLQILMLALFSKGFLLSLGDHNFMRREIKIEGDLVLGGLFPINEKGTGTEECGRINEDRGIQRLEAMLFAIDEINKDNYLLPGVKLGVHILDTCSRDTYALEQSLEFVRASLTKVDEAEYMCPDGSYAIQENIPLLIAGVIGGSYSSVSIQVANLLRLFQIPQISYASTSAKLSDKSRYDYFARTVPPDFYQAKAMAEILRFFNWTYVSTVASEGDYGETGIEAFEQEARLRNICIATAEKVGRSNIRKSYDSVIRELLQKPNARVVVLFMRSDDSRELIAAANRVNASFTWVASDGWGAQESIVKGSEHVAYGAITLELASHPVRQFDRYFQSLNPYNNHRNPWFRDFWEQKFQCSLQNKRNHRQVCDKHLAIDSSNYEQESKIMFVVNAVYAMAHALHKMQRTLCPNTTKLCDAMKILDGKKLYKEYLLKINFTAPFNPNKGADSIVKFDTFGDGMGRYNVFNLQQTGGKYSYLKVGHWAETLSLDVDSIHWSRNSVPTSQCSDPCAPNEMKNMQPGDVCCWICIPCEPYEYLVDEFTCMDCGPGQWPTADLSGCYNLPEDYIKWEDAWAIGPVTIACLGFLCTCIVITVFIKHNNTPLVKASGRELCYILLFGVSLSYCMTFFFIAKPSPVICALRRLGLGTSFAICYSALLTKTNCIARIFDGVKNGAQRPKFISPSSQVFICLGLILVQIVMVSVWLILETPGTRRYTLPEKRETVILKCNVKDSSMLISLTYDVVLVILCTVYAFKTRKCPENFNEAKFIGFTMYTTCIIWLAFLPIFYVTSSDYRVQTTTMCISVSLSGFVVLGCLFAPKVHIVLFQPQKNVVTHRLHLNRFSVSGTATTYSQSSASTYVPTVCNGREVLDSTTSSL
How it was run: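 Cell line stably expressing rat mGlu3 with the promiscuous G-protein Gα15. Calcium mobilization with fluorescence read-out, inhibition of the glutamate response. Full concentration-response curves, top concentration 30 μM. % Glu Max is the response with 30 μM test compound as a percentage of the maximal response to 100 μM glutamate. Values averaged over n-3.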

[3] = target: Metabotropic glutamate receptor 3 (Rattus norvegicus) (UniProt P31422); assay: Negative allosteric modulation of rat mGlu3 receptor assessed as amplitude response at 30 uM relative to glutamate
Metabotropic glutamate receptor 3 (Rattus norvegicus), sequence (P31422 23-879 limits assumed): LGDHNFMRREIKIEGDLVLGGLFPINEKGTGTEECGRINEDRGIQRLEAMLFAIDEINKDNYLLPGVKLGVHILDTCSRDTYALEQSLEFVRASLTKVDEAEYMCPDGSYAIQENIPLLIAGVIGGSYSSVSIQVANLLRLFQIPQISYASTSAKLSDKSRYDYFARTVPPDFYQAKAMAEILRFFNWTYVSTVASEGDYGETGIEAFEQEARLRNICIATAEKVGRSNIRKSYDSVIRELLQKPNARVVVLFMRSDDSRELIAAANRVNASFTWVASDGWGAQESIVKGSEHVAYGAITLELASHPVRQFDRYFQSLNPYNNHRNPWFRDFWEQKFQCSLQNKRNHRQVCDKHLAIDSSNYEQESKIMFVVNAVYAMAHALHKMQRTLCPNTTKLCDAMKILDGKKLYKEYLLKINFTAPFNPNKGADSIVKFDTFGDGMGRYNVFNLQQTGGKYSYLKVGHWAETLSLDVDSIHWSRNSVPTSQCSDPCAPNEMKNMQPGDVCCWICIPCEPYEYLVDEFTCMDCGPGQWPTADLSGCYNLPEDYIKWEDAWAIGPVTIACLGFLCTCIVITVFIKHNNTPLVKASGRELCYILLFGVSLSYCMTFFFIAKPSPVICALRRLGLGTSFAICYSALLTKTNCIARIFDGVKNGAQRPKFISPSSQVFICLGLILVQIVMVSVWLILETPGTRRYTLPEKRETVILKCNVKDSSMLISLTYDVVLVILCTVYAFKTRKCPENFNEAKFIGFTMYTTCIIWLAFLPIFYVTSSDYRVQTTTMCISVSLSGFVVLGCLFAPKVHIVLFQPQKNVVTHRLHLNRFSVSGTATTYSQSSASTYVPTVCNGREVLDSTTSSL
How it was run: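 Calcium mobilization in cell line stably expressing rat mGlu3 with promiscuous Gα15; fluorescence read-out; amplitude of glutamate response with 30 μM test compound expressed as percentage of maximal response (100 μM glutamate); average of n = 3.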

[4] = target: Metabotropic glutamate receptor 5 (Rattus norvegicus, UniProt P31424); assay: Modulation of rat mGlu5 receptor assessed as calcium mobilization by cell based fluorescence assay; assay type: functional
Metabotropic glutamate receptor 5, sequence (P31424 whole entry): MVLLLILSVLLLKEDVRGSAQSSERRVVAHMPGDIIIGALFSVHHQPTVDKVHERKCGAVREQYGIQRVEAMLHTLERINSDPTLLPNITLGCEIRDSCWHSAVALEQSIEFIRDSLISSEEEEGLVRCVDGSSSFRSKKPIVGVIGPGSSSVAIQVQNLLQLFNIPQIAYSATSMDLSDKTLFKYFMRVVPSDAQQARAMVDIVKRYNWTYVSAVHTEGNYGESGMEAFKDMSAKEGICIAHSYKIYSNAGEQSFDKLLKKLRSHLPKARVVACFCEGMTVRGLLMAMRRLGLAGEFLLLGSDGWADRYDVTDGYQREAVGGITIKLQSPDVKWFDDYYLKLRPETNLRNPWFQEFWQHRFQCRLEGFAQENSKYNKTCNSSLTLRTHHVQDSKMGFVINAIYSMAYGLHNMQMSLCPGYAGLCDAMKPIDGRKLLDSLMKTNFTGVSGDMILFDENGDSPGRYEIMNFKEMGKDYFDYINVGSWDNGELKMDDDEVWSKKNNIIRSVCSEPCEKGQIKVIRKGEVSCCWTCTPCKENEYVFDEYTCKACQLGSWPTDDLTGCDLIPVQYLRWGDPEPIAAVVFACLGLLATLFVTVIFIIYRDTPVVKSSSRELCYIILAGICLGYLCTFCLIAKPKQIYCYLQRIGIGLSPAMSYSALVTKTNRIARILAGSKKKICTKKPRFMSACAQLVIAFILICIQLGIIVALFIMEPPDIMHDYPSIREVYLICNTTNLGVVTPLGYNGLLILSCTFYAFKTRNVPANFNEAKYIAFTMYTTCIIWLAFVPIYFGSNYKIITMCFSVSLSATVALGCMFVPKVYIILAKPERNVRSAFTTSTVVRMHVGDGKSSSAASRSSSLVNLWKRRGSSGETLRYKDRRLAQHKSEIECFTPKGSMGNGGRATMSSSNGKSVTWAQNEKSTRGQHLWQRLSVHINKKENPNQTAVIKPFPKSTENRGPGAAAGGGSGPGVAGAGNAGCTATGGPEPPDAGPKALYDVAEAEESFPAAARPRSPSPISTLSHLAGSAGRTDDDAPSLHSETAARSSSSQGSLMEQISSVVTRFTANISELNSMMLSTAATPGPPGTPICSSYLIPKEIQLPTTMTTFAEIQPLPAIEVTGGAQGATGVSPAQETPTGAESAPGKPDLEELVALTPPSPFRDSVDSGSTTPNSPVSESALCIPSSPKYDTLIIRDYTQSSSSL
How it was run: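 Calcium mobilization assay with fluorescence read-out in cells expressing mGlu5; full concentration-response curves; % Glu Max is the amplitude of response with 30 μM test compound as a percentage of the maximal response to 100 μM glutamate; values averaged over n-3.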

[5] = target: Metabotropic glutamate receptor 5 (Rattus norvegicus) (UniProt P31424); assay: Modulation of rat mGlu5 receptor assessed as assessed as calcium mobilization at 30 uM by cell based fluorescence assay; assay type: functional
Plasma = assay: Fraction unbound in rat plasma; assay type: ADME, cell-free
[6] = Half life in rat at 0.2 mg/kg, iv administered as cassette dose; assay type: ADME, organism-based; details: in vivo
[7] = Plasma clearance in rat at 0.2 mg/kg, iv administered as cassette dose; assay type: ADME, organism-based
[8] = Volume of distribution at steady state in rat at 0.2 mg/kg, iv administered as cassette dose; assay type: ADME, organism-based; details: in vivo, read-out: Vdss
Brain = assay: Fraction unbound in rat brain; assay type: ADME, tissue-based
[9] = target: Metabotropic glutamate receptor 5 (Rattus norvegicus) (UniProt P31424); assay: Positive allosteric modulation of rat mGlu5 receptor assessed as calcium mobilization by cell based fluorescence assay; assay type: functional
[10] = target: Metabotropic glutamate receptor 2 (Rattus norvegicus) (UniProt P31421); assay: Negative allosteric modulation of rat mGlu2 receptor assessed as calcium mobilization at 30 uM by cell based fluorescence assay; assay type: functional
Metabotropic glutamate receptor 2 (Rattus norvegicus), sequence (P31421 19-872 limits assumed): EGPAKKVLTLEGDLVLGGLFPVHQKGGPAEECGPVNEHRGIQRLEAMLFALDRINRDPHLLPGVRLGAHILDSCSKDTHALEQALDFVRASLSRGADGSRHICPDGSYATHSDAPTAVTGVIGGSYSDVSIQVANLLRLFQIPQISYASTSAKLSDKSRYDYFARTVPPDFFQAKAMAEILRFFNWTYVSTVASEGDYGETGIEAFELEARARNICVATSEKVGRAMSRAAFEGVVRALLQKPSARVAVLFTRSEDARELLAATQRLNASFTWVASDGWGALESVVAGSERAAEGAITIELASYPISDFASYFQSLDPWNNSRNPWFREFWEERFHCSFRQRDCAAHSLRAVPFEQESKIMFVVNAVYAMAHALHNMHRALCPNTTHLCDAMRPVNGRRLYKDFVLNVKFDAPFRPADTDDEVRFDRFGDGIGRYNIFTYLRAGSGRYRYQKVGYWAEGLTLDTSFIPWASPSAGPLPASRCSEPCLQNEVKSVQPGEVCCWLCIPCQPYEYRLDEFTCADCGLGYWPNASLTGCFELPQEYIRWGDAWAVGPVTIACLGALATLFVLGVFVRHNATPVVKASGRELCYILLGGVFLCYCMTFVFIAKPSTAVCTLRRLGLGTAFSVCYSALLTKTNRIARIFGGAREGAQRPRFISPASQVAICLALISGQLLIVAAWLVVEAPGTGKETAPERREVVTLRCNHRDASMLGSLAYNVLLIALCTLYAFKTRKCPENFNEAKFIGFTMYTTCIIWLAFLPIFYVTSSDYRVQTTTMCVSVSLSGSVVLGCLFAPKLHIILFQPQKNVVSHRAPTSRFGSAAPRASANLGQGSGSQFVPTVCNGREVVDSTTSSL
How it was run: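 Rat mGlu2 calcium mobilization assay with fluorescence read-out; full concentration-response curve analysis up to 30 μM top concentration.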

Structure (SMILES): C[C@@H]1CN(c2cccc(F)c2F)C(=O)c2cc(COc3ccc(F)cn3)nn21
- Activity [1]: Active
- pIC50 [2]: 6.74
- Activity [3]: 2.15%
- pEC50 [4]: 5.68
- Activity [5]: 21%
- Fu (Plasma): 0.092

Structure (SMILES): C[C@@H]1CN(c2cncc(C#N)c2)C(=O)c2cc(COc3ccc(Cl)cn3)nn21
- half-life [6]: 0.983 h
- clearance [7]: 22 mL/min/kg
- Vd [8]: 1.4 L/kg
- Fu (Brain): 0.033
- pIC50 [2]: 6.22
- Activity [3]: 1.08%
- pEC50 [4]: < 4.52
- Fu (Plasma): 0.078

Structure (SMILES): CCOc1ccc(OCc2cc3n(n2)[C@H](C)CN(c2ccc(F)cc2)C3=O)cc1
- half-life [6]: 0.533 h
- clearance [7]: 82 mL/min/kg
- Vd [8]: 2.2 L/kg
- pIC50 [2]: 5.94
- Activity [3]: 3.39%
- pEC50 [4]: < 4.52
- Fu (Plasma): 0.005

Structure (SMILES): C[C@@H]1CN(c2ccccn2)C(=O)c2cc(COc3ccc(F)cn3)nn21
- Activity [1]: Active
- pIC50 [2]: 6.04
- Activity [3]: 0.96%
- pEC50 [4]: 5.45
- Activity [5]: 3.71%

Structure (SMILES): C[C@@H]1CN(c2cccc(Cl)c2)C(=O)c2cc(COc3ccc(F)cn3)nn21
- Activity [1]: Active
- pIC50 [2]: 6.84
- Activity [3]: 2.3%
- pEC50 [4]: 5.73
- Activity [5]: 19.2%
- Fu (Plasma): 0.034

Structure (SMILES): Cc1ccnc(OCc2cc3n(n2)[C@H](C)CN(c2ccc(F)cc2)C3=O)c1
- Activity [1]: Active
- pIC50 [2]: 5.68
- Activity [3]: 0.86%
- pEC50 [4]: < 5.00
- Activity [5]: 46.9%

Structure (SMILES): COc1ccnc(OCc2cc3n(n2)[C@H](C)CN(c2ccc(F)cc2)C3=O)c1
- Activity [1]: Active
- pIC50 [2]: 5.43
- Activity [3]: -0.18%
- pEC50 [4]: < 5.00
- Activity [5]: 54.7%

Structure (SMILES): COc1cccc(N2C[C@@H](C)n3nc(COc4ccc(F)cn4)cc3C2=O)c1
- Activity [1]: Active
- pIC50 [2]: 6.70
- Activity [3]: 1.02%
- pEC50 [4]: < 5.00
- Activity [5]: 59.7%

Structure (SMILES): Cc1ccc(N2C[C@@H](C)n3nc(COc4ccc(F)cn4)cc3C2=O)cc1
- Activity [1]: Active
- pIC50 [2]: 6.57
- Activity [3]: 1.04%
- pEC50 [4]: < 5.00
- Activity [5]: 54.8%

Structure (SMILES): C[C@@H]1CN(c2c(F)cccc2F)C(=O)c2cc(COc3ccc(F)cn3)nn21
- Activity [1]: Active
- pIC50 [2]: 6.74
- Activity [3]: 1.49%
- pEC50 [4]: 5.91
- Activity [5]: 50.8%
- Fu (Plasma): 0.064

Structure (SMILES): C[C@@H]1CN(c2ccc(F)cn2)C(=O)c2cc(COc3ccc(F)cn3)nn21
- Activity [1]: Active
- pIC50 [2]: 6.46
- Activity [3]: 1.31%
- pEC50 [4]: 5.01
- Activity [5]: 7%

Structure (SMILES): Cc1cccc(OCc2cc3n(n2)[C@H](C)CN(c2ccc(F)cc2)C3=O)n1
- Activity [1]: Active
- pIC50 [2]: 5.63
- Activity [3]: 1.12%
- pEC50 [4]: 5.65
- Activity [5]: 2.47%

Structure (SMILES): C[C@@H]1CN(c2ccc(F)cc2)C(=O)c2cc(COc3cccc(Cl)c3)nn21
- Activity [1]: Active
- pIC50 [2]: 5.79
- Activity [3]: 1.96%
- pEC50 [4]: < 5.00
- Activity [5]: 32.8%

Structure (SMILES): C[C@@H]1CN(c2ccccn2)C(=O)c2cc(COc3ccc(Cl)cn3)nn21
- pIC50 [2]: 6.48
- Activity [3]: 1.07%
- pEC50 [4]: < 4.52
- Fu (Plasma): 0.051

Structure (SMILES): Cc1cccc(OCc2cc3n(n2)[C@H](C)CN(c2ccc(F)cc2)C3=O)c1
- Activity [1]: Active
- pIC50 [2]: 5.84
- Activity [3]: 2.35%
- pEC50 [4]: < 5.00
- Activity [5]: 39.7%

Structure (SMILES): C[C@@H]1CN(c2cc(F)cc(C#N)c2)C(=O)c2cc(COc3ccc(Cl)cn3)nn21
- Activity [9]: Active
- half-life [6]: 3.23 h
- clearance [7]: 13 mL/min/kg
- Vd [8]: 2.2 L/kg
- Fu (Brain): 0.032
- pIC50 [2]: 6.50
- Activity [3]: 1.92%
- pEC50 [4]: 5.98
- Activity [5]: 28%
- Fu (Plasma): 0.045

Structure (SMILES): C[C@@H]1CN(c2cccc(F)c2)C(=O)c2cc(COc3ccc(F)cn3)nn21
- Activity [1]: Active
- pIC50 [2]: 6.72
- Activity [3]: 1.44%
- pEC50 [4]: 5.57
- Activity [5]: 9.71%
- Fu (Plasma): 0.094

Structure (SMILES): C[C@@H]1CN(c2cccnc2)C(=O)c2cc(COc3ccc(F)cn3)nn21
- Activity [1]: Active
- pIC50 [2]: 6.36
- Activity [3]: 0.64%
- pEC50 [4]: < 5.00
- Activity [5]: 46.3%

Structure (SMILES): C[C@@H]1CN(c2cccc(F)n2)C(=O)c2cc(COc3ccc(Cl)cn3)nn21
- Activity [1]: Active
- pIC50 [2]: 6.53
- Activity [3]: 1.75%
- pEC50 [4]: < 5.00
- Activity [5]: 24.8%

Structure (SMILES): C[C@@H]1CN(c2ccc(F)cc2)C(=O)c2cc(COc3ccccn3)nn21
- Activity [10]: inactive

Structure (SMILES): Cc1ccccc1N1C[C@@H](C)n2nc(COc3ccc(F)cn3)cc2C1=O
- Activity [1]: Active
- pIC50 [2]: 6.46
- Activity [3]: 1.72%
- pEC50 [4]: < 5.00
- Activity [5]: 35.8%

Structure (SMILES): C[C@@H]1CN(c2ccc(F)cc2)C(=O)c2cc(COc3ccc(F)cc3)nn21
- Activity [9]: Active
- half-life [6]: 1.58 h
- clearance [7]: 40 mL/min/kg
- Vd [8]: 3.5 L/kg
- pIC50 [2]: 6.34
- Activity [3]: 2.09%
- pEC50 [4]: 7.04
- Activity [5]: 87%
- Fu (Plasma): 0.06

Structure (SMILES): C[C@@H]1CN(c2ccccc2Cl)C(=O)c2cc(COc3ccc(F)cn3)nn21
- Activity [1]: Active
- pIC50 [2]: 6.85
- Activity [3]: 1.37%
- pEC50 [4]: 6.00
- Activity [5]: 8.78%
- Fu (Plasma): 0.054

Structure (SMILES): C[C@@H]1CN(c2ccccc2F)C(=O)c2cc(COc3ccc(F)cn3)nn21
- Activity [1]: Active
- pIC50 [2]: 6.79
- Activity [3]: 1.53%
- pEC50 [4]: < 5.00
- Activity [5]: 29.1%
- Fu (Plasma): 0.098

Structure (SMILES): COc1ccccc1N1C[C@@H](C)n2nc(COc3ccc(Cl)cn3)cc2C1=O
- Activity [1]: Active
- pIC50 [2]: 6.16
- Activity [3]: 1.29%
- pEC50 [4]: < 5.00
- Activity [5]: 58.5%

Structure (SMILES): C[C@@H]1CN(c2cnccc2F)C(=O)c2cc(COc3ccc(Cl)cn3)nn21
- pIC50 [2]: 6.32
- Activity [3]: 1.45%
- pEC50 [4]: < 4.52
- Fu (Plasma): 0.085

Structure (SMILES): Cc1cccc(N2C[C@@H](C)n3nc(COc4ccc(F)cn4)cc3C2=O)c1
- Activity [1]: Active
- pIC50 [2]: 6.67
- Activity [3]: 1.93%
- pEC50 [4]: < 5.00
- Activity [5]: 36.6%
- Fu (Plasma): 0.051

Structure (SMILES): C[C@@H]1CN(c2cccnc2)C(=O)c2cc(COc3ccc(Cl)cn3)nn21
- half-life [6]: 0.35 h
- clearance [7]: 50 mL/min/kg
- Vd [8]: 1.2 L/kg
- pIC50 [2]: 6.22
- Activity [3]: 1.73%
- pEC50 [4]: < 4.52
- Fu (Plasma): 0.118

Structure (SMILES): C[C@@H]1CN(c2ccc(F)cc2)C(=O)c2cc(COc3ccc(F)cn3)nn21
- Activity [1]: Active
- half-life [6]: 1.47 h
- clearance [7]: 82 mL/min/kg
- Vd [8]: 6.6 L/kg
- pIC50 [2]: 6.27
- Activity [3]: 1.71%
- pEC50 [4]: < 5.00
- Activity [5]: 46.5%
- Fu (Plasma): 0.135

Structure (SMILES): C[C@@H]1CN(c2ccc(F)cc2)C(=O)c2cc(COc3ccc(Cl)cn3)nn21
- Activity [9]: Active
- half-life [6]: 2.35 h
- clearance [7]: 29 mL/min/kg
- Vd [8]: 5.2 L/kg
- pIC50 [2]: 6.22
- Activity [3]: 1.84%
- pEC50 [4]: 5.53
- Activity [5]: 81.4%
- Fu (Plasma): 0.034

Structure (SMILES): COc1ccccc1N1C[C@@H](C)n2nc(COc3ccc(F)cn3)cc2C1=O
- Activity [1]: Active
- pIC50 [2]: 6.47
- Activity [3]: 1.49%
- pEC50 [4]: 6.52
- Activity [5]: 3.28%

Structure (SMILES): C[C@@H]1CN(c2cncc(F)c2)C(=O)c2cc(COc3ccc(Cl)cn3)nn21
- half-life [6]: 0.5 h
- clearance [7]: 50 mL/min/kg
- Vd [8]: 1.9 L/kg
- pIC50 [2]: 6.32
- Activity [3]: 1.85%
- pEC50 [4]: < 4.52
- Fu (Plasma): 0.092

Structure (SMILES): C[C@@H]1CN(c2cc(F)ccc2F)C(=O)c2cc(COc3ccc(F)cn3)nn21
- Activity [1]: Active
- pIC50 [2]: 6.91
- Activity [3]: 2.62%
- pEC50 [4]: < 5.00
- Activity [5]: 18.8%
- Fu (Plasma): 0.089
